Hits are enriched below; roughly 1.8% of the tested compounds scored in any of these assays.
B2AR ag: beta2AR agonists driving receptor internalization, primary screen, cell-based, FAP fluorogen, flow cytometry; Beta-2 adrenergic receptor (Homo sapiens), P07550; Am2.2-beta2AR cells; response, % (test concentration not listed); hit rate 0.43% among 340,000; AID 504454, 2011;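 active = response above a set limit, near 3 SD of response in nonfluorescent compounds, cut at about 42% in these data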
APJ antag: antagonists of human apelin receptor APJ, primary screen, CHO-K1 cells, beta-arrestin complementation, luminescence; P35414; hit rate 0.32% among 330,000; inhibition, % at 20 µM;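 active = inhibition above about 40% at 20 µM, limit read from the data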;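 note: cells challenged with 10 nM apelin-13 agonist together with compound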
APJ ag: agonists of human apelin receptor APJ, primary screen, CHO-K1 cells, PathHunter beta-arrestin, luminescence; P35414; 0% DMSO wells, 100% apelin; activation, % at 20 µM; hit rate 0.11% among 330,000; AID 2520, 2010;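 active = activation more than six SD over the plate average, tested at 20 µM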
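Material: CHO-K1 APJ beta-arrestin complementation cell line; Input: cell density 1000 per well; Incubation: compound stimulation 90 min at 25 °C, detection 60 min; Signal: luminescence from split beta-galactosidase complementation, Galacton Star/Emerald II substrate; Controls: DMSO-only wells as negative, 10 nM Apelin-13 as positive control.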
EBI2 antag: EBI2 receptor antagonists, beta-arrestin recruitment, primary screen, cell-based, luminescence, 7a,25-OHC stimulation, uHTS | G-protein coupled receptor 183 (Homo sapiens), P32249 | 7a,25-OHC stimulated | inhibition, % at 5 µM | hit rate 0.81% among 360,000 | AID 651636, 2012; in the data active = inhibition above about 38%;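 note: enzyme fragment complementation signal reports receptor beta-arrestin coupling in cells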
CXCR6 block: CXCR6 receptor inhibitors, primary screen, cell-based, beta-arrestin, luminescence, CHO-K1 PathHunter, 1536-well; hit rate 0.36% among 360,000; inhibition, % at 20 µM; AID 602244, 2012; in the data active = inhibition above about 34%, passing the limit was not always enough;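 note: antagonist mode with CXCL16 agonist at 10 nM final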
CCR6 antag: CCR6 receptor antagonists, primary screen, cell-based, CHO-K1, luminescence, beta-arrestin, uHTS. CHO-K1 CCR6 PathHunter beta-arrestin, CCL20-stimulated. inhibition, % at 20 µM. AID 493098, 2011. hit rate 0.49% among 340,000;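 active = compounds whose inhibition of the agonist-driven luminescence signal at 20 µM reaches about 50%, limit read from the data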;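 note: cells stimulated with CCL20 at 14 nM final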
Target sequence (P51684 whole entry, looked up): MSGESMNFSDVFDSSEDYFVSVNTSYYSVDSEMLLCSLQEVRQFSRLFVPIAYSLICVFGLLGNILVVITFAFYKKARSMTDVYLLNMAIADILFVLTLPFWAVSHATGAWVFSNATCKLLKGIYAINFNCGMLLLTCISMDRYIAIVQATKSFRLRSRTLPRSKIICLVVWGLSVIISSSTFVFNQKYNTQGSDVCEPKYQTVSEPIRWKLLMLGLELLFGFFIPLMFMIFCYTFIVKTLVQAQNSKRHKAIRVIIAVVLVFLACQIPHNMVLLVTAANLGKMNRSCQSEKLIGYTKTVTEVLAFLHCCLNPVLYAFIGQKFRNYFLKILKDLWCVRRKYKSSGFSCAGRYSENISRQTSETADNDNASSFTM
Beta2AR ag CP1: beta2AR agonists via receptor internalization, confirmation, cell-based, FAP fluorogen, flow cytometry, single point, cherry pick 1 | Am2.2-beta2AR cells, FAP surface receptor; stronger effect = lower value | hit rate 25% among 1,100 | shares compounds with B2AR ag | percent response (surface receptor), % at 10 µM;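 active = surface receptor percent response at or below 58%, roughly 3 SD from nonfluorescent compounds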
FAP fluor counter: fluorescence artifact in beta-2AR agonist FAP counterscreen; shares compounds with B2AR ag; Am2.2 cells, FAP fluorogen flow cytometry; stronger effect = lower value; calls only at 10 µM; 1,100 tested, under 10 active;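 active = percent response below a set limit in fluorescence channel 1 and below 50% in channel 8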
Large screens that a line does not name were inactive (follow-up assays come after a bar, where shown).

O=c1ccc2cc(S(=O)(=O)N3CCN(c4ccccc4F)CC3)ccc2o1	none
Cc1cc(Nc2ccccc2)nn1C(=O)c1ccc(Br)cc1	B2AR ag 50 | Beta2AR ag CP1 inactive | FAP fluor counter inactive
CC1(C)Cc2c(c(-c3ccco3)nc3sc4c(NCCO)ncnc4c23)CO1	B2AR ag 100 | Beta2AR ag CP1 16 | FAP fluor counter inactive
CN(Cc1cccs1)c1nc(-c2cccnc2)nc2ccccc12	B2AR ag 103 | Beta2AR ag CP1 2.7 | FAP fluor counter inactive
CCOc1ccccc1/C=C/c1onc(C)c1S(=O)(=O)N1CCC(C(=O)NC(C)C)CC1	none
N#C/C(=C\c1ccc(F)c(Cl)c1)S(=O)(=O)c1ccccn1	none
Cc1cc(C)nc(NS(=O)(=O)c2ccc(NC(=O)Cc3ccccc3)cc2)n1	none
O=C(O)C1CC=CCC1C(=O)NC1CCCCC1 (centres undefined)	none
CC(=O)N1c2ccccc2C(C)(c2ccccc2)CC1(C)C (centres undefined)	B2AR ag 54.3 | Beta2AR ag CP1 44.6 | FAP fluor counter inactive
O=C(O)COc1ccccc1/C=C1\C(=O)Nc2ccc(Br)cc21	none
CC(=O)c1cc2c(cc1NC(=O)c1ccccc1C)OCO2	none (no result: B2AR ag, EBI2 antag, CXCR6 block, CCR6 antag)
COc1ccc(-c2[nH]ncc2CN(C)Cc2nonc2C)c(OC)c1	none
COC(=O)c1ccccc1NC(=O)Cn1nnc(-c2ccc(OC)cc2)n1	none | Beta2AR ag CP1 inactive | FAP fluor counter inactive
COc1ccc(CCNC(=O)C(=O)NCC2CCCN2S(=O)(=O)c2ccc(OC)cc2)cc1 (centres undefined)	none
O=[N+]([O-])c1cc(S(=O)(=O)C(F)(F)F)ccc1Sc1nc2ccccc2s1	B2AR ag 45.4 | Beta2AR ag CP1 inactive | FAP fluor counter inactive
CC(C(=O)Nc1ccccc1C#N)N1C(=O)NC2(CCCCCC2)C1=O (centres undefined)	none
CSc1nc(SCCO)c2sc3nc(-c4ccco4)c4c(c3c2n1)CC(C)(C)OC4	B2AR ag 100 (no result: APJ antag, APJ ag) | Beta2AR ag CP1 6.5 | FAP fluor counter inactive
CCc1ccc(OCC(=O)O/N=C(\N)Cc2ccc([N+](=O)[O-])cc2)cc1	none
CCOC(=O)c1ccc(N2C(=O)c3n[nH]c(-c4ccco4)c3C2c2cccc([N+](=O)[O-])c2)cc1 (centres undefined)	B2AR ag 85.4 | Beta2AR ag CP1 23.3 | FAP fluor counter inactive
CCOC1=C2[C@H](c3ccccc3F)N(S(=O)(=O)c3ccc(C)cc3)C[C@H]2n2c(=O)n(-c3ccccc3)c(=O)n2C1	none (no result: B2AR ag, APJ antag, APJ ag, CCR6 antag)
CC(C)c1nc2oc3c(NCC4CCCO4)ncnc3c2c2c1COC(C)(C)C2 (centres undefined)	none (no result: APJ antag, APJ ag)
CCOc1ccc(NC(=O)COc2ccc(S(=O)(=O)N3CCOCC3)cc2)cc1	none | Beta2AR ag CP1 50.9 | FAP fluor counter inactive
O=C(c1ccc(-c2ccc([N+](=O)[O-])cc2)o1)N1CCCCCCC1	B2AR ag 52 | Beta2AR ag CP1 inactive | FAP fluor counter inactive
CCCC(C)CO (centres undefined)	none
O=C(c1cc2c(=O)n3ccccc3nc2s1)N1CCN(Cc2ccccc2)CC1	none
Cc1ccccc1-c1cnc(C(O)c2ccc(F)c(F)c2)[nH]1 (centres undefined)	none (no result: B2AR ag, APJ antag, APJ ag, CCR6 antag)
COc1cccc(-c2cnc3c(NC(C)=O)cc(-c4ccc(C(=O)NC5CC5)cc4)cn23)c1	none (no result: B2AR ag, APJ antag, APJ ag, CCR6 antag)
